# According to PMC10692386 (Acta Pharmaceutica Sinica. B, 2023):
# Columns and labels:
# [1] = system: HIV-1 mutant K103N + Y181C; experiment: Anti-HIV-1 efficacy against mutant K103N + Y181C in MT-4 cells; assay type: cell-based; conditions: Human immunodeficiency virus 1, MT4, read-out: EC50 K103N + Y181C
# Method in brief: (§1)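 MT-4 cells were infected with HIV-1 RT mutant strains. EC50 was the concentration giving 50% protection against viral cytopathicity, averaged from at least three independent experiments. Cytotoxicity in mock-infected cultures was read by MTT.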
# HIV-1 mutant K103N = experiment: Anti-HIV-1 efficacy against mutant K103N in MT-4 cells; assay type: cell-based; conditions: Human immunodeficiency virus 1, MT4, read-out: EC50 K103N
# Method in brief: as §1
# HIV-1 mutant Y188L = experiment: Anti-HIV-1 efficacy against mutant Y188L in MT-4 cells; assay type: cell-based; conditions: Human immunodeficiency virus 1, MT4, read-out: EC50 Y188L
# Method in brief: as §1
# HIV-1 mutant Y181C = experiment: Anti-HIV-1 efficacy against mutant Y181C in MT-4 cells; assay type: cell-based; conditions: Human immunodeficiency virus 1, MT4, read-out: EC50 Y181C
# Method in brief: as §1
# WT HIV-1 = experiment: Anti-HIV-1 activity in MT-4 cells infected with HIV-1; assay type: cell-based; conditions: for EC50: Human immunodeficiency virus 1, MT4; for SI: selectivity index, the ratio of CC50/EC50, WT HIV-1
# HIV-1 mutant E138K = experiment: Anti-HIV-1 efficacy against mutant E138K in MT-4 cells; assay type: cell-based; conditions: Human immunodeficiency virus 1, MT4, read-out: EC50 E138K
# Method in brief: as §1
# WT HIV-1 RT = WT HIV-1 RT (Human immunodeficiency virus type 1 group M subtype B, UniProt P03366); experiment: Inhibition of WT HIV-1 RT; assay type: biochemical
# HIV-1 mutant L100I = experiment: Anti-HIV-1 efficacy against mutant L100I in MT-4 cells; assay type: cell-based; conditions: Human immunodeficiency virus 1, MT4, read-out: EC50 L100I
# Method in brief: as §1
# [2] = Cytotoxicity in mock-infected MT-4 cell cultures; assay type: cell-based; conditions: human, mock-infected MT-4 cells
SMILES,EC50 [1],EC50 (HIV-1 mutant K103N),EC50 (HIV-1 mutant Y188L),EC50 (HIV-1 mutant Y181C),EC50 (WT HIV-1),SI (WT HIV-1),EC50 (HIV-1 mutant E138K),IC50 (WT HIV-1 RT),EC50 (HIV-1 mutant L100I),CC50 [2]
Cn1c(Cn2ccc(C(F)(F)F)c(Oc3cncc(Cl)c3)c2=O)n[nH]c1=O [7a],18.3 ± 11.4 µM,1.22 ± 0.56 µM,122 ± 62.1 µM,1.79 ± 0.58 µM,0.55 ± 0.23 µM,>563,0.61 ± 0.04 µM,1.14 ± 0.043 µM,0.93 ± 0.51 µM,> 311 µM
Cc1cc(Oc2c(C(F)(F)F)ccn(Cc3n[nH]c(=O)n3C)c2=O)c2cccc(F)c2n1 [7aa],,,,,> 220 µM,<1,,,,220 ± 44.4 µM
Cc1cc(Oc2c(C(F)(F)F)ccn(Cc3n[nH]c(=O)n3C)c2=O)c2cccc(C)c2n1 [7ac],,,,,> 151 µM,<1,,,,151 ± 27.9 µM
Cc1cc(Oc2c(C(F)(F)F)ccn(Cc3n[nH]c(=O)n3C)c2=O)c2cc(F)c(Cl)cc2n1 [7ae],,,,,11.7 ± 9.1 µM,7.92,,,,92.9 ± 44 µM
Cc1cc(Oc2c(C(F)(F)F)ccn(Cc3n[nH]c(=O)n3C)c2=O)c2c(Cl)c(F)ccc2n1 [7af],,,,,33.3 ± 9.61 µM,2.45,,,,81.5 ± 11.7 µM
Cn1c(Cn2ccc(C(F)(F)F)c(Oc3cnc4ccccc4c3)c2=O)n[nH]c1=O [7ag],,,,,> 250 µM,>1,,,,> 250 µM
Cn1c(Cn2ccc(C(F)(F)F)c(Oc3ccc4ncccc4c3)c2=O)n[nH]c1=O [7ah],,,,,252 ± 5.75 µM,>1,,,,> 299 µM
Cn1c(Cn2ccc(C(F)(F)F)c(Oc3ccc4cnccc4c3)c2=O)n[nH]c1=O [7ai],,,,,11.2 ± 2.83 µM,>27,,,,> 299 µM
Cn1c(Cn2ccc(C(F)(F)F)c(Oc3cc(Cl)c4ncccc4c3)c2=O)n[nH]c1=O [7ak],,,,,> 192 µM,<1,,,,192 ± 42.9 µM
Cn1c(Cn2ccc(C(F)(F)F)c(Oc3ccc4nc(Cl)ccc4c3)c2=O)n[nH]c1=O [7al],,,,,46.7 ± 12.5 µM,3.68,,,,172 ± 44.9 µM
Cn1c(Cn2ccc(C(F)(F)F)c(Oc3ccc4cccnc4c3Br)c2=O)n[nH]c1=O [7am],,,,,> 164 µM,<1,,,,164 ± 25.5 µM
Cn1c(Cn2ccc(C(F)(F)F)c(Oc3cccnc3Cl)c2=O)n[nH]c1=O [7b],,,,,4.27 ± 0.75 µM,67.97,,,,290 ± 24.1 µM
Cn1c(Cn2ccc(C(F)(F)F)c(Oc3ccc(Cl)nc3)c2=O)n[nH]c1=O [7c],,,,,35.6 ± 10.3 µM,>9,,,,> 311 µM
Cn1c(Cn2ccc(C(F)(F)F)c(Oc3cnc(Cl)c(Cl)c3)c2=O)n[nH]c1=O [7d],,,,,2.02 ± 0.88 µM,122.98,,,,248 ± 28.2 µM
Cn1c(Cn2ccc(C(F)(F)F)c(Oc3cncc(Br)c3)c2=O)n[nH]c1=O [7e],12.3 ± 8.12 µM,0.95 ± 0.27 µM,39 ± 5.33 µM,0.85 ± 0.15 µM,0.49 ± 0.12 µM,>573,0.62 ± 0.22 µM,0.74 ± 0.03 µM,0.68 ± 0.22 µM,> 280 µM
Cn1c(Cn2ccc(C(F)(F)F)c(Oc3cccnc3Br)c2=O)n[nH]c1=O [7f],,,,,4.44 ± 0.94 µM,61.07,,,,270.9 ± 1.77 µM
Cn1c(Cn2ccc(C(F)(F)F)c(Oc3ccc(Br)nc3)c2=O)n[nH]c1=O [7g],,,,,197 ± 58.9 µM,>1,,,,> 280 µM
Cc1cncc(Oc2c(C(F)(F)F)ccn(Cc3n[nH]c(=O)n3C)c2=O)c1 [7h],16.1 ± 7.33 µM,1.2 ± 0.18 µM,196 ± 12.1 µM,1.78 ± 0.1 µM,0.53 ± 0.16 µM,>616,0.77 ± 0.04 µM,1.03 ± 0.14 µM,0.55 ± 0.33 µM,> 328 µM
Cc1ncccc1Oc1c(C(F)(F)F)ccn(Cc2n[nH]c(=O)n2C)c1=O [7i],,,,,6.76 ± 1.07 µM,>49,,,,> 328 µM

SMILES,EC50 [1],EC50 (HIV-1 mutant K103N),EC50 (HIV-1 mutant Y188L),EC50 (HIV-1 mutant Y181C),EC50 (WT HIV-1),SI (WT HIV-1),EC50 (HIV-1 mutant E138K),IC50 (WT HIV-1 RT),EC50 (HIV-1 mutant L100I),CC50 [2]
Cc1ccc(Oc2c(C(F)(F)F)ccn(Cc3n[nH]c(=O)n3C)c2=O)cn1 [7j],,,,,21.1 ± 5 µM,,,,,> 328 µM
Cc1ccncc1Oc1c(C(F)(F)F)ccn(Cc2n[nH]c(=O)n2C)c1=O [7k],,,,,1.53 ± 0.25 µM,>214,,,,> 328 µM
Cc1ccc(Oc2c(C(F)(F)F)ccn(Cc3n[nH]c(=O)n3C)c2=O)c(Br)n1 [7l],,,,,> 250 µM,<1,,,,253 ± 16.8 µM
Cc1ccc(Oc2c(C(F)(F)F)ccn(Cc3n[nH]c(=O)n3C)c2=O)c(C)n1 [7m],,,,,> 250 µM,<1,,,,> 250 µM
CCc1nc(C)ccc1Oc1c(C(F)(F)F)ccn(Cc2n[nH]c(=O)n2C)c1=O [7n],,,,,> 250 µM,,,,,299 ± 3.74 µM
Cc1cc(Oc2c(C(F)(F)F)ccn(Cc3n[nH]c(=O)n3C)c2=O)cnc1Br [7o],,,,,1.27 ± 0.36 µM,>214,,,,> 272 µM
Cc1cc(Oc2c(C(F)(F)F)ccn(Cc3n[nH]c(=O)n3C)c2=O)cnc1F [7p],,,,,1.46 ± 0.54 µM,,,,,> 250 µM
COc1cncc(Oc2c(C(F)(F)F)ccn(Cc3n[nH]c(=O)n3C)c2=O)c1 [7q],,,,,7.33 ± 5.03 µM,>43,,,,> 250 µM
Cn1c(Cn2ccc(C(F)(F)F)c(Oc3ccc(C(F)(F)F)nc3)c2=O)n[nH]c1=O [7r],,,,,> 250 µM,>1,,,,> 250 µM
Cn1c(Cn2ccc(C(F)(F)F)c(Oc3cccnc3)c2=O)n[nH]c1=O [7s],,,,,1.22 ± 0.24 µM,>278,,,,> 367 µM
Cc1ncc(Oc2c(C(F)(F)F)ccn(Cc3n[nH]c(=O)n3C)c2=O)cn1 [7t],,,,,> 250 µM,>1,,,,> 250 µM
Cn1c(Cn2ccc(C(F)(F)F)c(Oc3cncc4ccccc34)c2=O)n[nH]c1=O [7u],34 ± 13 µM,3.01 ± 1.42 µM,> 250 µM,1.56 ± 0.49 µM,0.89 ± 0.23 µM,309.52,0.9 ± 0.29 µM,4.38 ± 0.35 µM,0.5 ± 0.22 µM,277 ± 10.1 µM
Cn1c(Cn2ccc(C(F)(F)F)c(Oc3cccc4ncccc34)c2=O)n[nH]c1=O [7v],,,,,4.48 ± 1.24 µM,62.10,,,,278 ± 18.6 µM
Cn1c(Cn2ccc(C(F)(F)F)c(Oc3cccc4ccncc34)c2=O)n[nH]c1=O [7x],,,,,1.23 ± 0.28 µM,>244,,,,> 299 µM
Cn1c(Cn2ccc(C(F)(F)F)c(Oc3cccc4nccnc34)c2=O)n[nH]c1=O [7y],,,,,8.07 ± 1.41 µM,27.30,,,,220 ± 35.5 µM
Cc1cc(Oc2c(C(F)(F)F)ccn(Cc3n[nH]c(=O)n3C)c2=O)c2ccccc2n1 [7z],,,,,> 233 µM,<1,,,,233 ± 32.1 µM
"Cn1c(Cn2ccc(C(F)(F)F)c(Oc3cc(Cl)cc(C#N)c3)c2=O)n[nH]c1=O [DOR, doravirine, reference compound]",0.142 ± 0.057 µM,0.042 ± 0.0013 µM,0.5 ± 0.15 µM,0.025 ± 0.0023 µM,0.013 ± 0.004 µM,,0.0075 ± 0.0026 µM,0.044 ± 0.005 µM,0.0066 ± 0.0017 µM,293.24 ± 0.17 µM
"Cc1cc(C#N)cc(C)c1Oc1nc(Nc2ccc(C#N)cc2)nc(N)c1Br [ETR, etravirine, reference compound]",0.031 ± 0.009 µM,0.002 µM,0.018 ± 0.008 µM,0.019 ± 0.009 µM,0.0029 ± 0.002 µM,>1600,0.006 ± 0.001 µM,,0.006 ± 0.004 µM,> 4.6 µM
